Measurements taken from ChEMBL document CHEMBL4270599, “Synthesis of a 3'-C-ethynyl-β-d-ribofuranose purine nucleoside library: Discovery of C7-deazapurine analogs as potent antiproliferative nucleosides” (Eur J Med Chem, 2018).

What was measured:
[1] = tested on: CCRF-CEM; experiment: Growth inhibition of human CCRF-CEM cells assessed as cell growth at 10^-5 M incubated for 48 hrs by sulforhodamine B assay relative to control; assay type: functional; settings: read-out: Activity
[2] = tested on: HOP-62; experiment: Growth inhibition of human HOP62 cells assessed as cell growth at 10^-8 M incubated for 48 hrs by sulforhodamine B assay relative to control; assay type: functional; settings: HOP-62, 48 h, read-out: Activity
[3] = tested on: SK-MEL-28; experiment: Growth inhibition of human SK-MEL-28 cells assessed as cell growth at 10^-6 M incubated for 48 hrs by sulforhodamine B assay relative to control; assay type: functional; settings: SK-MEL-28, 48 h, read-out: Activity
[4] = tested on: HT-29; experiment: Cytotoxicity against human HT-29 cells after 48 hrs by SRB assay; assay type: functional; settings: HT-29, 48 h; for GI50: read-out: GI50; for TGI: read-out: TGI
[5] = tested on: UO-31; experiment: Growth inhibition of human UO31 cells assessed as cell growth at 10^-7 M incubated for 48 hrs by sulforhodamine B assay relative to control; assay type: functional; settings: UO-31, 48 h, read-out: Activity
[6] = tested on: IGROV-1; experiment: Growth inhibition of human IGROV1 cells assessed as cell growth at 10^-4 M incubated for 48 hrs by sulforhodamine B assay relative to control; assay type: functional; settings: IGROV-1, 48 h, read-out: Activity
[7] = tested on: RPMI-8226; experiment: Growth inhibition of human RPMI8226 cells assessed as cell growth at 10^-7 M incubated for 48 hrs by sulforhodamine B assay relative to control; assay type: functional; settings: RPMI-8226, 48 h, read-out: Activity
[8] = tested on: SW-620; experiment: Growth inhibition of human SW620 cells assessed as cell growth at 10^-8 M incubated for 48 hrs by sulforhodamine B assay relative to control; assay type: functional; settings: SW-620, 48 h, read-out: Activity
[9] = tested on: SF-539; experiment: Cytotoxicity against human SF539 cells after 48 hrs by SRB assay; assay type: functional; settings: SF-539, 48 h; for GI50: read-out: GI50; for CC50: read-out: LC50 (the source's name); for TGI: read-out: TGI
[10] = tested on: CCRF-CEM; experiment: Antiproliferative activity against human CEM cells after 72 hrs by Coulter counter method; assay type: functional, cell-based
How it was run: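 Cell count assay in 96-well microtiter plates; (5–7.5) × 10⁴ tumor cells per well plus test compound. Cells proliferated at 37 °C in humidified CO₂-controlled atmosphere, 48 h for murine leukemia L1210, 72 h for human lymphocytic CEM and cervix carcinoma HeLa. Counted by Coulter counter; IC₅₀ is the concentration that inhibits proliferation by 50%.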

[11] = tested on: Malme-3M; experiment: Cytotoxicity against human MALME-3M cells after 48 hrs by SRB assay; assay type: functional; settings: for GI50: read-out: GI50; for CC50: read-out: LC50 (the source's name); for TGI: read-out: TGI
[12] = tested on: RXF 393; experiment: Growth inhibition of human RXF393 cells assessed as cell growth at 10^-6 M incubated for 48 hrs by sulforhodamine B assay relative to control; assay type: functional; settings: RXF 393, 48 h, read-out: Activity
[13] = tested on: ACHN; experiment: Growth inhibition of human ACHN cells assessed as cell growth at 10^-8 M incubated for 48 hrs by sulforhodamine B assay relative to control; assay type: functional; settings: read-out: Activity
[14] = tested on: K562; experiment: Growth inhibition of human K562 cells assessed as cell growth at 10^-6 M incubated for 48 hrs by sulforhodamine B assay relative to control; assay type: functional; settings: K562, 48 h, read-out: Activity
[15] = tested on: MCF7; experiment: Growth inhibition of human MCF7 cells assessed as cell growth at 10^-7 M incubated for 48 hrs by sulforhodamine B assay relative to control; assay type: functional; settings: MCF7, 48 h, read-out: Activity
[16] = tested on: M14; experiment: Growth inhibition of human M14 cells assessed as cell growth at 10^-8 M incubated for 48 hrs by sulforhodamine B assay relative to control; assay type: functional; settings: M14, 48 h, read-out: Activity
[17] = tested on: HT-29; experiment: Growth inhibition of human HT-29 cells assessed as cell growth at 10^-6 M incubated for 48 hrs by sulforhodamine B assay relative to control; assay type: functional; settings: HT-29, 48 h, read-out: Activity
[18] = tested on: UACC-257; experiment: Growth inhibition of human UACC257 cells assessed as cell growth at 10^-8 M incubated for 48 hrs by sulforhodamine B assay relative to control; assay type: functional; settings: UACC-257, 48 h, read-out: Activity
[19] = tested on: TK-10; experiment: Growth inhibition of human TK10 cells assessed as cell growth at 10^-7 M incubated for 48 hrs by sulforhodamine B assay relative to control; assay type: functional; settings: TK-10, 48 h, read-out: Activity
[20] = tested on: HCT-116; experiment: Cytotoxicity against human HCT116 cells after 48 hrs by SRB assay; assay type: functional; settings: HCT-116, 48 h; for GI50: read-out: GI50; for CC50: read-out: pLC50 (the source's name) (converted)
[21] = tested on: UO-31; experiment: Growth inhibition of human UO31 cells assessed as cell growth at 10^-6 M incubated for 48 hrs by sulforhodamine B assay relative to control; assay type: functional; settings: UO-31, 48 h, read-out: Activity
[22] = tested on: HUVEC; experiment: Antiproliferative activity against HUVEC cells after 4 days by Coulter counter method; assay type: cell-based; settings: Homo sapiens, 96 h
How it was run: (§1)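 Primary HUVEC, primary HMVEC-d and the HMEC-1 line seeded at 20,000 cells/well in gelatin-coated plates in EC growth medium (EGM2). After overnight incubation, 5-fold compound dilutions added. Cells proliferated four days with compound, then trypsinized and counted by Coulter counter to derive IC₅₀.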

[23] = tested on: SW-620; experiment: Growth inhibition of human SW620 cells assessed as cell growth at 10^-4 M incubated for 48 hrs by sulforhodamine B assay relative to control; assay type: functional; settings: SW-620, 48 h, read-out: Activity
[24] = tested on: UACC-62; experiment: Cytotoxicity against human UACC62 cells after 48 hrs by SRB assay; assay type: functional; settings: UACC-62, 48 h; for CC50: read-out: LC50 (the source's name)
[25] = tested on: ACHN; experiment: Cytotoxicity against human ACHN cells after 48 hrs by SRB assay; assay type: functional; settings: for CC50: read-out: pLC50 (the source's name) (converted)
[26] = Antiproliferative activity against HMVEC-d cells after 4 days by Coulter counter method; assay type: cell-based; settings: Homo sapiens, 96 h; how it was run: as §1
[27] = tested on: NCI-H522; experiment: Cytotoxicity against human NCI-H522 cells after 48 hrs by SRB assay; assay type: functional; settings: NCI-H522, 48 h; for GI50: read-out: GI50; for TGI: read-out: TGI
[28] = tested on: HCT-15; experiment: Growth inhibition of human HCT15 cells assessed as cell growth at 10^-8 M incubated for 48 hrs by sulforhodamine B assay relative to control; assay type: functional; settings: HCT-15, 48 h, read-out: Activity
[29] = tested on: ACHN; experiment: Growth inhibition of human ACHN cells assessed as cell growth at 10^-6 M incubated for 48 hrs by sulforhodamine B assay relative to control; assay type: functional; settings: read-out: Activity
[30] = tested on: MOLT-4; experiment: Growth inhibition of human MOLT4 cells assessed as cell growth at 10^-6 M incubated for 48 hrs by sulforhodamine B assay relative to control; assay type: functional; settings: MOLT-4, 48 h, read-out: Activity
[31] = tested on: HT-29; experiment: Growth inhibition of human HT-29 cells assessed as cell growth at 10^-4 M incubated for 48 hrs by sulforhodamine B assay relative to control; assay type: functional; settings: HT-29, 48 h, read-out: Activity
[32] = read-out: pLC50 (the source's name) (converted)
[33] = read-out: LC50 (the source's name)

## C#C[C@@]1(O)[C@@H](CO)O[C@@H](n2cc(I)c3c(N)ncnc32)[C@@H]1O
[1]
  growth at 10 µM: 5 to 6%
[2]
  growth at 0.01 µM: 83 to 89%
[3]
  growth at 1 µM: 62 to 78%
[4]
  GI50: 14.2 to 39.7 nM
  TGI: 3300 to 6840 nM
[4]; [32]
  CC50: > 100000 nM
[5]
  growth at 0.1 µM: 46 to 50%
[6]
  growth at 100 µM: 2 to 3%
[7]
  growth at 0.1 µM: 71 to 90%
[8]
  growth at 0.01 µM: 85 to 86%
[9]
  GI50: 304 to 471 nM
  CC50: 28600 to 31300 nM
  TGI: 2180 to 2980 nM
[10]
  IC50: 120 nM
[11]
  GI50: 525 to 1300 nM
  CC50: > 100000 nM
  TGI: 2760 to 4160 nM
[12]
  growth at 1 µM: 26 to 34%
[13]
  growth at 0.01 µM: 98%
[14]
  growth at 1 µM: 17 to 22%
[15]
  growth at 0.1 µM: 18 to 25%
[16]
  growth at 0.01 µM: 85 to 94%
[17]
  growth at 1 µM: 9 to 13%
[18]
  growth at 0.01 µM: 89 to 91%
[19]
  growth at 0.1 µM: 85 to 96%
[20]
  GI50: 34.4 to 54.7 nM
  CC50: > 100000 nM
[20]; read-out: TGI
  TGI: > 100000 nM
[20]; read-out: pTGI (converted)
  TGI: > 100000 nM
[21]
  growth at 1 µM: 20 to 28%
[22]
  IC50: 9.9 nM
[23]
  growth at 100 µM: 3%
[24]; read-out: GI50
  GI50: 573 to 659 nM
[24]
  CC50: 6630 to 24500 nM
[24]; read-out: TGI
  TGI: 2380 to 3230 nM
[25]
  GI50: 316 nM
  CC50: > 100000 nM
[25]; read-out: TGI
  TGI: > 100000 nM
[25]; read-out: pTGI (converted)
  TGI: > 100000 nM
[26]
  IC50: < 1.28 nM
[27]
  GI50: 64.8 to 152 nM
  TGI: 516 to 698 nM
[27]; [33]
  CC50: > 100000 nM
[28]
  growth at 0.01 µM: 74 to 84%
[29]
  growth at 1 µM: 28%

## C#C[C@@]1(O)[C@@H](CO)O[C@@H](n2cc(Cl)c3c(N)ncnc32)[C@@H]1O
[1]
  growth at 10 µM: 2 to 4%
[2]
  growth at 0.01 µM: 88 to 90%
[3]
  growth at 1 µM: 32 to 43%
[4]
  GI50: 32.2 to 59.1 nM
  TGI: 747 to 100000 nM
[4]; [33]
  CC50: > 100000 nM
[5]
  growth at 0.1 µM: 61 to 69%
[7]
  growth at 0.1 µM: 64 to 65%
[8]
  growth at 0.01 µM: 88 to 91%
[9]
  GI50: 299 to 351 nM
  CC50: 21900 to 33900 nM
  TGI: 1300 to 1610 nM
[10]
  IC50: 12 nM
[11]
  GI50: 223 to 262 nM
  CC50: > 100000 nM
  TGI: 858 to 11800 nM
[30]
  growth at 1 µM: 2%
[13]
  growth at 0.01 µM: 95%
[14]
  growth at 1 µM: 7%
[15]
  growth at 0.1 µM: 17 to 25%
[16]
  growth at 0.01 µM: 93 to 94%
[18]
  growth at 0.01 µM: 87 to 100%
[19]
  growth at 0.1 µM: 100 to 101%
[20]
  GI50: 18.5 to 22.1 nM
  CC50: > 100000 nM
[20]; read-out: TGI
  TGI: > 100000 nM
[20]; read-out: pTGI (converted)
  TGI: > 100000 nM
[22]
  IC50: 4.9 nM
[24]
  CC50: > 100000 nM
[24]; read-out: TGI
  TGI: 383 nM
[24]; read-out: pGI50 (converted)
  GI50: 170 nM
[24]; read-out: pTGI (converted)
  TGI: 380 nM
[25]
  GI50: 219 nM
  CC50: > 100000 nM
[26]
  IC50: < 1.28 nM
[27]
  GI50: 81.6 to 134 nM
  TGI: 276 to 455 nM
[27]; [32]
  CC50: > 100000 nM
[28]
  growth at 0.01 µM: 78 to 80%
[31]
  growth at 100 µM: 1%
[29]
  growth at 1 µM: 7%
